# STEP block = blocks human striatal-enriched tyrosine phosphatase; P54829; recombinant STEP, OMFP fluorogenic substrate, fluorescence; inhibition, % at 20 µM; hit rate 0.25% among 360,000; AID 588621;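 active = inhibition at 20 µM, scaled per plate between control wells, above about 37%, limit read from the data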;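 note: 0% = DMSO with enzyme and substrate and 100% = substrate only without enzyme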
#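 Test system: STEP tyrosine phosphatase / Reagent: OMFP at 25 µM / Doses: 20 µM, 1% DMSO / Read-out: percent inhibition scaled to no-enzyme and uninhibited-enzyme controls, plate-pattern corrected / Detection: FITC-channel fluorescence of OMFP product / Medium: Bis-Tris buffer pH 6.0, 2.5 mM DTT, 0.005% Tween 20 / Schedule: 20 min at room temperature, dark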
# LMPTP block = blocks human LMPTP phosphatase. inhibition, % at 20 µM. recombinant LMPTP-A, OMFP fluorogenic substrate, fluorescence intensity. hit rate 0.22% among 360,000;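 active = compounds that cut the enzyme signal by at least half of the control window in the single-dose screen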;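 note: plate controls were DMSO wells with enzyme plus substrate for no effect and substrate without enzyme for full effect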
# Target sequence (P24666 whole entry, looked up): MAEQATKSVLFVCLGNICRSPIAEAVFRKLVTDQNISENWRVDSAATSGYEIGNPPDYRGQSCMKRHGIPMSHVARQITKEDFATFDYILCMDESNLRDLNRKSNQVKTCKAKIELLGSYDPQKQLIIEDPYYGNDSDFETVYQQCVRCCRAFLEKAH
#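 Assay system: LMPTP-A phosphatase enzyme | Input: 0.625 nM enzyme | Also added: Fluorogenic phosphatase substrate OMFP at 400 µM final | Compound dosing: One test concentration per compound, 20 µM, with 3% DMSO overall | Schedule: 50 min enzyme reaction at room temperature, protected from light | Signal: Fluorescence intensity | Benchmarks: no-enzyme and uninhibited controls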
# DNMT1 inh = DNMT1 (human) enzyme inhibition; DNMT1 molecular beacon, Hinp1I cleavage, fluorescence; inhibition (reported as % activation of signal), % at 10 µM; hit rate 0.83% among 360,000; AID 588458; in the data active = inhibition above about 50%
# SUMO1 PPI mod = alters human SUMO1 binding to SIM partners. P63165. SUMO1 binding to a labelled peptide, TR-FRET, 1 h. inhibition, % at 20 µM. hit rate 0.33% among 360,000. AID 602429; in the data active = inhibition above about 37%
# Target sequence (P63165 whole entry, looked up): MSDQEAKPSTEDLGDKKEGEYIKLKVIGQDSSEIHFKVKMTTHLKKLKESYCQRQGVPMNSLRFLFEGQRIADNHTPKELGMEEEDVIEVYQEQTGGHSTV
# Scp1 inh = blocks human Scp-1 phosphatase activity | Q9GZU7 | Recombinant Scp1, phosphopeptide, malachite green phosphate absorbance | hit rate 0.88% among 340,000 | inhibition, % at 20 µM;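 active = inhibition above about 50% at 20 µM, limit read from the data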;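 note: plate controls were DMSO wells with enzyme for no effect and wells lacking enzyme for full effect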
# Target sequence (Q9GZU7 76-261 limits assumed): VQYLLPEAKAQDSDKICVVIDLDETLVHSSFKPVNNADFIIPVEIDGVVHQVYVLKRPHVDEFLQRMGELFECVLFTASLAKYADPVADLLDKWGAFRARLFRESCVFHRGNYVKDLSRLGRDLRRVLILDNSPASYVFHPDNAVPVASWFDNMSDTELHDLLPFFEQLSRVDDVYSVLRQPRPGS
#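 Test system: SCP-1 catalytic domain; Buffer or medium: Acidic Tris acetate buffer with magnesium and detergent; Also added: Phosphorylated 17-residue peptide substrate; Compound: single 20 µM dose, 1% DMSO; Schedule: enzyme reaction 45 min at room temperature, colour 5 min, stabilisation 30 min; Signal: Phosphate-binding colour reagent, absorbance read at 630 nm.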
# DNMT1 confirm = confirmation of human DNMT1 inhibitors | shares compounds with DNMT1 inh | inhibition, % at 10 µM | AID 602385 | DNMT1 molecular beacon HinP1I cleavage, fluorescence | hit rate 8% among 2,300;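 active = average inhibition of at least 30% in the single-concentration confirmation test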
# Beacon interf = beacon fluorescence artifact counter-screen. shares compounds with DNMT1 inh. DNMT1 molecular beacon spectral interference counterscreen, fluorescence 485/520. activation (fluorescence interference), % at 10 µM. hit rate 1% among 2,300;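 active = activation of at least 30% at 10 µM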;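 note: DNMT1 catalytic domain with a HinP1I cleavage step and a FAM/dabcyl DNA beacon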
# * = called active by the depositor; . = no result given. The list is not random: actives were taken first. Their share in the collection is about 1.7%.
SMILES,STEP block,LMPTP block,DNMT1 inh,SUMO1 PPI mod,Scp1 inh,DNMT1 confirm,Beacon interf
Cc1c(NC(=O)CC(=O)Nc2c(C)n(C)n(-c3ccccc3)c2=O)c(=O)n(-c2ccccc2)n1C,1,-2,0,2,-2,.,.
Cc1ccc(S(=O)(=O)/N=C2/NC(=O)/C(=C\c3ccco3)S2)cc1,3,0,29,36,16,.,.
COC(=O)c1c(C)[nH]c(C(=O)NCc2ccco2)c1C,-4,0,2,2,-4,.,.
Cc1c(Cl)cccc1-c1ccc(/C=N/n2cnnc2)o1,1,1,4,-17,-1,.,.
O=C(COC(=O)c1ccc(-c2nnc(-c3ccccc3)o2)cc1)c1ccccc1,0,19,54*,3,-5,1,1
COc1ccccc1C(=O)Nc1c2c(nn1-c1ccc([N+](=O)[O-])cc1)CS(=O)(=O)C2,0,-1,2,-4,-4,.,.
NC(=O)Cn1c(=O)n(Cc2ccco2)c(=O)c2c3c(sc21)CCCCC3,16,8,83*,12,71*,3,0
O=S(=O)(c1cccc(Cl)c1)N1CN(CC2CCCO2)c2nc3ccccc3nc21 (centres undefined),-3,-1,-1,-11,6,.,.
Nc1c(C(=O)C2CC2)sc2nc(-c3cccs3)cc(C(F)(F)F)c12,-48,-3,68*,-6,-7,12,34*
CC(C)(C)OC(=O)NCc1ccc(NC(=O)c2nc[nH]c2C(=O)NCCNC(=O)c2[nH]cnc2C(=O)Nc2ccc(CNC(=O)OC(C)(C)C)cc2)cc1,-4,-4,64*,0,4,1,-5
CCc1nnc(NC(=O)c2oc3cc(C)c(C)cc3c2C)s1,1,-1,53*,-3,-2,1,-1
CCC[N+]1(CC#CC(O)(c2ccccc2)C2CCCCC2)CCCCC1 (centres undefined),2,-1,-2,-5,-9,.,.
CCN(CC)C(=O)C(C)OC(=O)COc1ccc(Cl)cc1C (centres undefined),2,-1,14,4,38,.,.
O=[N+]([O-])c1ccc(F)cc1OCc1cccc(S(=O)(=O)N2CCOCC2)c1,0,0,82*,-13,-5,5,8
CN(C)CCCNc1nc(-c2ccccc2)nc2ccccc12,1,28,-6,-23,-4,.,.
CCOC(=O)[C@]12CCCC=C1N(Cc1ccccc1)C(=O)[C@H](CC(=O)NCC13CC4CC(CC(C4)C1)C3)C2,.,1,.,1,.,.,.
CCC(=O)N1CCC1(C)C(=O)Nc1ncc(C)s1 (centres undefined),0,-1,4,3,.,.,.
O=C(CCc1ccc(S(=O)(=O)N2CCOCC2)cc1)OCc1nc2ccccc2s1,-1,-1,99*,2,-2,8,8
COCCOC(=O)c1[nH]c2c(c1C)C(=O)CC(c1ccco1)C2 (centres undefined),0,37,74*,22,83*,4,-2
CCOC(=O)C1=C(C)N(C[C@@H]2CC[C@@H](Cc3ccc(-c4ccccc4)cc3)O2)C(=O)NC1c1ccc(SCc2ccco2)c([N+](=O)[O-])c1 (some centres undefined),1,6,94*,6,35,6,-4
Cc1nc(NCCc2ccccc2)c2nnn(Cc3ccccc3)c2n1,2,1,6,-3,4,.,.
O=C(N/N=C/c1ccc([N+](=O)[O-])o1)c1cc2c(ccc3ccccc32)o1,95*,79*,85*,2,94*,8,-9
O=C(Nc1ccc2oc(-c3ccccc3)nc2c1)c1ccc2c(c1)OCCO2,-6,-1,-1,2,-12,.,.
O=C(Cc1cn2ccsc2n1)Nc1nc2c(s1)CN(Cc1ccccc1)CC2,-1,61*,56*,17,22,0,3
COc1ccc(-n2cccc2/C=C2\C(=N)N3N=C(C(C)C)SC3=NC2=O)cc1,8,2,6,-17,-3,.,.
SMILES,STEP block,LMPTP block,DNMT1 inh,SUMO1 PPI mod,Scp1 inh,DNMT1 confirm,Beacon interf
COc1ccc(C(CNC(=O)c2ccc(S(=O)(=O)Nc3cccc(C)c3C)cc2)N2CCOCC2)cc1 (centres undefined),-1,-8,95*,-58,-5,2,6
CC(C)OC1=CC(=O)OC(c2cccc(Cl)c2)C1 (centres undefined),.,-1,.,1,.,.,.
COc1ccc(-c2nnc(SCC(=O)NCc3ccco3)o2)cc1,0,0,2,-1,-4,.,.
O=C(CCn1cccn1)N1CCCC(Nc2ccc(F)c(F)c2)C1 (centres undefined),-1,0,2,4,.,.,.
NC(=O)CC(NC(=O)c1cccc(Br)c1)c1ccc(N2CCN(c3ccccn3)CC2)c([N+](=O)[O-])c1 (centres undefined),-2,1,103*,-12,-7,5,9
Nc1cc2c3ccccc3ccc2c2ccccc12,3,16,91*,22,5,4,9
CC(/C=C1\SC(=S)N(CCC(=O)Nc2cccc(C(=O)O)c2)C1=O)=C\c1ccccc1,3,12,80*,16,-9,12,2
N=c1c(S(=O)(=O)c2ccc(Br)cc2)cc2c(=O)n3ccccc3nc2n1Cc1ccccc1,2,3,0,-6,9,.,.
COc1ccccc1N(C(=O)Cn1nnc(-c2ccc(C)o2)n1)C(C(=O)NC1CCCC1)c1ccncc1 (centres undefined),4,0,1,5,-3,.,.
Clc1ccc(-c2cc3nc(NCc4cccc(Cl)c4)ccn3n2)cc1,3,4,79*,7,.,6,9
CCc1cc2c(=O)c(-c3cnn(-c4ccccc4)c3)c(C)oc2cc1OCC(=O)Nc1cccc(C)c1,2,0,61*,0,-7,2,-4
CCc1ccc(C(=O)COC(=O)c2cc([N+](=O)[O-])ccc2NCCO)cc1,3,1,90*,-16,-9,5,7
NS(=O)(=O)c1ccc(N2CCOCC2)c(C(=O)NCc2ccc3c(c2)OCO3)c1,0,-1,-2,7,-3,.,.
CC(C)Sc1nc2sc3c(c2c2nnc(SCC(=O)NCc4ccco4)n12)CCCC3,3,8,65*,18,35,3,1
O=C(N/N=C/c1cc(Cl)cc([N+](=O)[O-])c1O)NC12CC3CC(CC(C3)C1)C2,8,78*,72*,-1,23,7,-5
CCN1/C(=C\C=C2\C(=O)N(c3ccccc3)C(=S)N2C)Sc2ccccc21,7,16,55*,-20,14,2,0
C=CC[C@@H](CC(=O)N[C@@H](CO)Cc1ccccc1)C(=O)NC[C@@H](OC(=O)[C@@H](CC=C)CC(=O)OC(C)(C)C)c1ccccc1,-2,1,57*,4,6,7,5
COc1ccc(C(=O)OCC(=O)c2ccc3c(c2)NC(=O)CO3)cc1S(=O)(=O)N1CCOCC1,0,4,-2,4,-10,.,.
CC1=NN(c2ccccc2)C(=O)C1(C)C,5,-1,1,0,-3,.,.
Nc1nn2c(-c3ccccc3)cc(=O)[nH]c2c1N=Nc1ccc(O)cc1,11,25,-25,4,-3,.,.

# High-throughput results from PubChem.
